Data: ChEMBL document CHEMBL1141390, “20S-protopanaxadiol-induced programmed cell death in glioma cells through caspase-dependent and -independent pathways” (J Nat Prod, 2007)
Activity calls are given as the source filed them. The rule behind the calls is not given here. Residues, ends and D or L forms follow the SMILES beside them. *: point of attachment. Cbz = O=C(OCc1ccccc1)*; CH2F = FC*

Tests used:
SF-188 [1] = assay: Cell viability in human SF188 cells in presence of Z-VAD-FMK; assay type: functional
SF-188 [2] = assay: Cell viability in human SF188 cells; assay type: functional
In short: (§1)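 SF188 cells were seeded at 2.5 × 10^5/mL 24 h before use. For the inhibitor arm, cells were pretreated for 2 h with various concentrations of Z-VAD-FMK, then 43.4 µM compound was added. Viability was read by MTT assay 8 h after compound addition.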

SF-188 [3] = assay: Cell viability of human SF188 cells in presence of tBHQ, Z-VAD-FMK; assay type: functional
SF-188 [4] = assay: Induction of autophagy in human SF188 cells by MDC staining at 43.4 uM after 4 hrs; assay type: functional, cell-based
In short: (§2)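 SF188 and U87MG cells were treated with 43.4 or 108.4 µM compound for 4 h. Autophagic vacuoles were then visualized by monodansylcadaverine (MDC) staining.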

U-87 MG [5] = assay: Induction of autophagy in human U87MG cells by MDC staining at 43.4 uM after 4 hrs; assay type: functional, cell-based; conditions: U-87MG ATCC; in short: as §2
U-87MG ATCC [6] = assay: Reduction of Akt phosphorylation in human U87MG cells after 7 hrs; assay type: cell-based
SF-188 [7] = assay: Reduction of Akt phosphorylation in human SF188 cells after 5 hrs; assay type: cell-based
SF-188 [8] = assay: Induction of autophagy in human SF188 cells by MDC staining at 108.4 uM after 4 hrs; assay type: functional, cell-based; in short: as §2
U-87 MG [9] = assay: Induction of autophagy in human U87MG cells by MDC staining at 108.4 uM after 4 hrs; assay type: functional, cell-based; conditions: U-87MG ATCC; in short: as §2
Caspase-3 (Homo sapiens) = target: T1, Caspase-3 (Homo sapiens) (UniProt P42574); assay: Activation of caspase 3 in human SF188 cells at 108.4 uM; assay type: cell-based; conditions: SF-188
T1 sequence (whole entry): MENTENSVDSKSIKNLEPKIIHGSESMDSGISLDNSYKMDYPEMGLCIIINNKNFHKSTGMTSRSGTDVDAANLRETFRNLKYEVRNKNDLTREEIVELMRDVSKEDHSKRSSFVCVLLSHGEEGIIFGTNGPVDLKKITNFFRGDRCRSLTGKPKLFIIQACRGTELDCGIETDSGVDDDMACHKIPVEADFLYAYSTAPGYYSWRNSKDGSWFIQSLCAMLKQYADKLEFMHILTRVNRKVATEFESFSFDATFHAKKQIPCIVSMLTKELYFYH
In short: (§3)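 Western blot of SF188 lysates after treatment with 108.4 µM compound, sampled at different time points or at different concentrations. 50 µg total protein loaded per lane. Pro-caspase and cleaved (active) caspase bands were detected, with actin as loading control.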

Caspase-8 (Homo sapiens) = Caspase-8 (Homo sapiens) (UniProt Q14790); assay: Activation of caspase 8 in human SF188 cells at 108.4 uM; assay type: cell-based; conditions: SF-188; in short: as §3
Caspase-8 (Homo sapiens), sequence (Q14790 217-374 limits assumed): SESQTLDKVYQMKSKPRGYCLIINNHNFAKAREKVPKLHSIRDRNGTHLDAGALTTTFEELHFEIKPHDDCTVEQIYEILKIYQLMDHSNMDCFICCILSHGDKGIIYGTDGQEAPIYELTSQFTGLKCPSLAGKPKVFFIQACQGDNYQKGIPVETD
Caspase-8 (Homo sapiens), sequence (Q14790 385-479 limits assumed): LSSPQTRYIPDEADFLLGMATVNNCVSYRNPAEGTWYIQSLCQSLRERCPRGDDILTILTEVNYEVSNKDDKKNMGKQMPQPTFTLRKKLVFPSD

Caspase-7 (Homo sapiens) = target: T2, Caspase-7 (Homo sapiens) (UniProt P55210); assay: Activation of caspase 7 in human SF188 cells at 108.4 uM; assay type: cell-based; conditions: SF-188; in short: as §3
T2 sequence (whole entry): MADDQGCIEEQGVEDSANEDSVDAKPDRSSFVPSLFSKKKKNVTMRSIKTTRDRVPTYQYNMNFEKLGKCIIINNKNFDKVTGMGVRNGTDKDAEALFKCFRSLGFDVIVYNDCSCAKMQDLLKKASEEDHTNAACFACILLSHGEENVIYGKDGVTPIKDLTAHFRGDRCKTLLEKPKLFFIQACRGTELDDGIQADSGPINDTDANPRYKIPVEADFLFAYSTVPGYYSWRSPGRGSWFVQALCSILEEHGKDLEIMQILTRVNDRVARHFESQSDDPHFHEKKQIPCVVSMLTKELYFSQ

Caspase-9 (Homo sapiens) = target: T3, Caspase-9 (Homo sapiens) (UniProt P55211); assay: Activation of caspase 9 in human SF188 cells at 108.4 uM; assay type: cell-based; conditions: SF-188; in short: as §3
T3 sequence (whole entry): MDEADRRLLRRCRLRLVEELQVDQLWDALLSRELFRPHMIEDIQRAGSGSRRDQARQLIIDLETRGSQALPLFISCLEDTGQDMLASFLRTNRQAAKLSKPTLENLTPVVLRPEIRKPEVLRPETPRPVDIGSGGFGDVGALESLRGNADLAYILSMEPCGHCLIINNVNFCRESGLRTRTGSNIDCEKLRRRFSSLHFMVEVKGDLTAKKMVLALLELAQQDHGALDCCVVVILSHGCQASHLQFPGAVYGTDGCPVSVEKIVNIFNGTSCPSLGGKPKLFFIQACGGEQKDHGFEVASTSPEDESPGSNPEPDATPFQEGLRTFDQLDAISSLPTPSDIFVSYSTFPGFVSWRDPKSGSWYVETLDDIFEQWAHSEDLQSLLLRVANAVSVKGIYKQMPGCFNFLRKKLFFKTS

[10] = Cytotoxicity against human SF188 cells at 43.4 uM after 24 hrs by MTT assay; assay type: cell-based; conditions: sf-188, 24 h
In short: (§4)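 Glioma cells seeded at 2.5 × 10^5/mL 24 h before treatment, then exposed to a range of concentrations for 24 h. Viability was measured by MTT assay, and cell death was read from the 24 h dose-response curve.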

[11] = Cytotoxicity against human U87MG cells at 108.4 uM after 24 hrs by MTT assay; assay type: cell-based; conditions: u-87mg atcc; in short: as §4
[12] = Cytotoxicity against human SF188 cells at 108.4 uM within 10 hrs by MTT assay; assay type: cell-based; conditions: sf-188, 10 h
In short: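 Cells seeded at 2.5 × 10^5/mL 24 h beforehand were treated with 108.4 µM. Viability was measured by MTT assay at 1, 4, 6, 8, 10 and 24 h after treatment.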

[13] = Cytotoxicity against human SF188 cells after 24 hrs; assay type: cell-based; conditions: SF-188, 24 h; in short: as §4
[14] = Cytotoxicity against human U87MG cells after 24 hrs; assay type: cell-based, U-87MG ATCC; conditions: U-87 MG; in short: as §4
SF-188 [15] = assay: Induction of apoptosis in human SF188 cells at 108.4 uM within 3 hrs; assay type: functional
In short: (§5)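 SF188 or U87MG cells were treated with 108 µM compound and stained by TUNEL (ApopTag). Apoptotic cells were counted as % TUNEL-positive: at 3 h for SF188, at 7 h for U87MG. Untreated cells served as controls.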

U-87 MG [16] = assay: Induction of apoptosis in human U87MG cells at 108.4 uM within 7 hrs; assay type: functional, U-87MG ATCC; in short: as §5
U-87MG ATCC [17] = assay: Activation of caspases in human U87MG cells; assay type: cell-based
In short: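 Western blot of U87MG cells treated with 108.4 µM compound for up to 9 h, probing pro- and cleaved caspases-8 and -3. 50 µg protein per lane. Lysate from treated SF188 cells served as positive control and actin as loading control.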

SF-188 [18] = assay: Increase in superoxide anion level in human SF188 cells after 2 hrs; assay type: functional, cell-based
In short: (§6)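 Superoxide anion was measured by dihydroethidine (HE) fluorescence using flow cytometry in SF188 or U87MG cells 2 h after treatment at several concentrations. Result is reported as the percentage of HE-positive cells.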

U-87 MG [19] = assay: Increase in superoxide anion level in human U87MG cells after 2 hrs; assay type: functional, cell-based; conditions: U-87MG ATCC; in short: as §6
SF-188 [20] = assay: Cell viability in human SF188 cells in presence of tBHQ at 86.8 uM; assay type: functional
SF-188 [21] = assay: Inhibition of 20S-protopanaxadiol-induced activation of caspases in human SF188 cells; assay type: cell-based
SF-188 [22] = assay: Inhibition of TNF-alpha-induced apoptosis in human SF188 cells; assay type: functional, cell-based
SF-188 [23] = assay: Inhibition of cycloheximide-induced apoptosis in human SF188 cells; assay type: functional, cell-based
SF-188 [24] = assay: Inhibition of 20S-protopanaxadiol-induced apoptosis in human SF188 cells after 8 hrs by MTT assay; assay type: functional; set-up: scale not given: the % may be the effect or the level left; in short: as §1

**Q.** For `CC(C)=CCC[C@](C)(O)[C@H]1CC[C@]2(C)[C@@H]1[C@H](O)C[C@@H]1[C@@]3(C)CC[C@H](O)C(C)(C)[C@@H]3CC[C@]12C`, which Activity (SF-188 [1]) is on record?
**A.** 36%

**Q.** And the Activity (SF-188 [2])?
**A.** 16.5%

**Q.** And the Activity (SF-188 [3])?
**A.** 89.4%

**Q.** What about the Activity (SF-188 [4]) of the same compound?
**A.** Active

**Q.** And the Activity (U-87 MG [5])?
**A.** Active

**Q.** What about the Activity (U-87MG ATCC [6]) of the same compound?
**A.** Dose-dependent effect

**Q.** And the Activity (SF-188 [7])?
**A.** inactive

**Q.** What about the Activity (SF-188 [8]) of the same compound?
**A.** Active

**Q.** What about the Activity (U-87 MG [9]) of the same compound?
**A.** Active

**Q.** And the Activity (Caspase-3 (Homo sapiens))?
**A.** Active

**Q.** And the Activity (Caspase-8 (Homo sapiens))?
**A.** Active

**Q.** What about the Activity (Caspase-7 (Homo sapiens)) of the same compound?
**A.** Active

**Q.** What about the Activity (Caspase-9 (Homo sapiens)) of the same compound?
**A.** Active

**Q.** And the Activity [10]?
**A.** 100%

**Q.** What about the Activity [11] of the same compound?
**A.** 90%

**Q.** What about the Activity [12] of the same compound?
**A.** 90%

**Q.** What about the IC50 [13] of the same compound?
**A.** 24 µM

**Q.** And the IC50 [14]?
**A.** 38 µM

**Q.** And the Activity (SF-188 [15])?
**A.** 42.67%

**Q.** And the Activity (U-87 MG [16])?
**A.** 51.01%

**Q.** What about the Activity (U-87MG ATCC [17]) of the same compound?
**A.** inactive

**Q.** And the Activity (SF-188 [18])?
**A.** Active

**Q.** What about the Activity (U-87 MG [19]) of the same compound?
**A.** Active

**Q.** What about the Activity (SF-188 [20]) of the same compound?
**A.** 30.46%

**Q.** For `CC(C)[C@H](NC(=O)OCc1ccccc1)C(=O)N[C@@H](C)C(=O)N[C@@H](CC(=O)O)C(=O)CF` (Cbz-Val-Ala-Asp-CH2F), which Activity (SF-188 [21]) is on record?
**A.** Active

**Q.** And the Activity (SF-188 [22])?
**A.** Active

**Q.** And the Activity (SF-188 [23])?
**A.** Active

**Q.** What about the Activity (SF-188 [24]) of the same compound?
**A.** 44.72%
